The structures appear in SMILES notation. Active and inactive are the calls of the source. The rule behind the calls is not given here.

We go through 24 compounds from ChEMBL document CHEMBL2311419, “Discovery of coumarin-dihydropyridine hybrids as bone anabolic agents” (J Med Chem, 2013).

The species named for data set [1] is Mus musculus. Description: Stimulation of alkaline phosphatase activity in mouse calvarial osteoblasts at 1 pM to 1 uM after 48 hrs by spectrophotometric analysis. An outline of the steps: (§1)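 Calvarial osteoblasts were exposed to compounds over 1 pM to 1 µM. ALP activity was read spectrophotometrically as optical density at 405 nm. Results were expressed as % ALP activity, with EC50 and Emax derived from the concentration series.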

The species entered for data set [2] is Mus musculus. Description: Stimulation of alkaline phosphatase activity in mouse calvarial osteoblasts at 1 pM to 1 uM after 48 hrs by spectrophotometric analysis relative to nifedipine.
The nature of data set [3]: Stimulation of alkaline phosphatase activity in mouse calvarial osteoblasts after 48 hrs by spectrophotometric analysis. The method in brief:
as §1

The species entered for data set [4] is Mus musculus. Description: Stimulation of alkaline phosphatase activity in mouse calvarial osteoblasts assessed as concentration required for maximum activity after 48 hrs by spectrophotometric analysis. The method in brief:
as §1

Data set [5] concerns Calvarial osteoblast. Description: Induction of osteoblastogenesis in mouse calvarial osteoblasts assessed as increase in RUNX2 expression at 100 pM to 10 nM by Western blotting analysis. In kind it is functional, cell-based.
The test system of data set [6] is Calvarial osteoblast. Description: Induction of osteoblastogenesis in mouse calvarial osteoblasts assessed as increase in expression of osteocalcin gene at 100 pM by qPCR analysis relative to control. In kind it is functional, cell-based. Background: Real-time PCR tracks product formation cycle by cycle.
The subject of data set [7] is Calvarial osteoblast. Description: Induction of osteoblastogenesis in mouse calvarial osteoblasts assessed as increase in expression of COL1 gene at 100 pM to 10 nM by qPCR analysis relative to control. In kind it is functional.
The nature of data set [8]: Cytotoxicity against mouse calvarial osteoblasts assessed as cell viability at 1 pM to 1 uM after 48 hrs by MTT assay. In kind it is cell-based. The settings on record: calvarial osteoblast. A general note: Formazan colour is commonly taken as a measure of viable cells.
Data set [9] concerns Calvarial osteoblast. Description: Induction of osteoblastogenesis in mouse calvarial osteoblasts assessed as increase in expression of COL1 gene at 100 pM by qPCR analysis relative to control. In kind it is functional, cell-based.
Data set [10] concerns Calvarial osteoblast. Description: Induction of proliferation of mouse calvarial osteoblasts at 1 pM to 1 uM after 48 hrs. The class given is functional, cell-based.
Data set [11] relates to Calvarial osteoblast. Description: Induction of osteoblastogenesis in mouse calvarial osteoblasts assessed as increase in expression of ALP gene at 100 pM by qPCR analysis relative to control. The class given is functional, cell-based.
Data set [12] deals with Calvarial osteoblast. Description: Induction of osteoblastogenesis in mouse calvarial osteoblasts assessed as increase in BMP2 expression at 100 pM to 10 nM by Western blotting analysis. In kind it is functional, cell-based. A general note: In western blotting, separated proteins are transferred to a membrane and probed.
In data set [13] the test system is Calvarial osteoblast. Description: Induction of osteoblastogenesis in mouse calvarial osteoblasts assessed as increase in expression of BMP2 gene at 100 pM by qPCR analysis relative to control. The class given is functional, cell-based.
Data set [14] relates to Calvarial osteoblast. Description: Induction of osteoblastogenesis in mouse calvarial osteoblasts assessed as increase in expression of osteocalcin gene at 100 pM to 10 nM by qPCR analysis relative to control. The class given is functional.
Data set [15] deals with Calvarial osteoblast. Description: Induction of osteoblastogenesis in mouse calvarial osteoblasts assessed as increase in COL1 expression at 100 pM to 10 nM by Western blotting analysis. The class given is functional, cell-based.
The subject of data set [16] is Calvarial osteoblast. Description: Induction of osteoblastogenesis in mouse calvarial osteoblasts assessed as increase in expression of RUNX2 gene at 100 pM by qPCR analysis relative to control. The class given is functional, cell-based.
For data set [17], the system named is Calvarial osteoblast. Description: Induction of mineralization in mouse calvarial osteoblasts assessed as increase of mineralized nodules formation measuring concentration required for maximum activity after 21 days by alizarin red-S staining based spectrophotometric analysis. The class given is functional.
The test system of data set [18] is Calvarial osteoblast. Description: Induction of osteoblastogenesis in mouse calvarial osteoblasts assessed as increase in expression of BMP2 gene at 100 pM to 10 nM by qPCR analysis relative to control. The class given is functional.
Data set [19] has as its system Calvarial osteoblast. Description: Induction of osteoblastogenesis in mouse calvarial osteoblasts assessed as increase in expression of ALP gene at 100 pM to 10 nM by qPCR analysis relative to control. The class given is functional.
In data set [20] the test system is Calvarial osteoblast. Description: Induction of osteoblastogenesis in mouse calvarial osteoblasts assessed as increase in expression of RUNX2 gene at 100 pM to 10 nM by qPCR analysis relative to control. The class given is functional.

For `CCC(C)c1cc(C=O)cc2cc(C(=O)OC)c(=O)oc12` (centres undefined), the outcome in data set [1] was inactive.
The EC50 is the concentration that produces a half-maximal response. Consider `CCOC(=O)C1=C(C)NC(C)=C(C(=O)OCC)C1c1cc(C(C)CC)c2oc(=O)c(C(=O)OCC)cc2c1` (centres undefined), for which, in data set [2], the outcome was inactive. Moreover, in data set [1], the Activity came out at 4%. In data set [3], this compound registered an EC50 of 1230 nM. Besides, the Concentration giving maximum ALP activity in data set [4] stood at 100 pM.
For the compound `CCOC(=O)c1cc2cc(C3C(C(=O)OC)=C(C)NC(C)=C3C(=O)OC)cc(C(C)CC)c2oc1=O` (centres undefined), in data set [2], the result was inactive. In addition, in [1], the Activity stood at 20%. In addition, the EC50 in data set [3] came out at 1510 nM. Further, in [4], the Concentration giving maximum ALP activity was found to be 10000 pM.
The matching figures for `CCC(C)c1cc(C2C(C(=O)OC)=C(C)NC3=C2C(=O)CCC3)cc2cc(C(=O)OC)c(=O)oc12` (racemic): “inactive”, 4%, 1560 nM and 10000 pM.
The matching figures for `CCOC(=O)C1=C(C)NC2=C(C(=O)CCC2)C1c1cc(C(C)CC)c2oc(=O)c(C(=O)OCC)cc2c1` (racemic): 14%, 35%, 1010 nM and 1 pM.
As to `CCOC(=O)c1cc2cc(C3C(C(=O)OC)=C(C)NC4=C3C(=O)CC(C)(C)C4)cc(C(C)(C)C)c2oc1=O` (racemic), the Activity in data set [1] was 5%. Besides, the EC50 in [3] was found to be 1090 nM. Besides, the Concentration giving maximum ALP activity in data set [4] stood at 1 pM.
With `COC(=O)C1=C(C)NC2=C(C(=O)CC(C)(C)C2)C1c1cc(C(C)(C)C)c2oc(=O)c(C(=O)OC)cc2c1` (racemic), the outcome in data set [2] was inactive. The compound also registered an Activity in data set [1] of 10%. The EC50 in [3] amounted to 1530 nM. The Concentration giving maximum ALP activity in data set [4] was 10000 pM.
On to `CCOC(=O)c1cc2cc(C3C(C(=O)OC)=C(C)NC4=C3C(=O)CC(C)(C)C4)cc(C(C)CC)c2oc1=O` (racemic), for which the Activity in data set [2] was determined as 16%; in [1], 39%. In data set [3], this compound had an EC50 of 1190 nM. The Concentration giving maximum ALP activity in data set [4] amounted to 1 pM.
Taken in the same sequence, the figures for `CCOC(=O)C1=C(C)NC(C)=C(C(=O)OCC)C1c1cc(C(C)CC)c2oc(=O)c(C(=O)OC)cc2c1` (centres undefined) were “inactive”, 5%, 1140 nM and 100 pM.
Take `CCOC(=O)C1=C(C)NC2=C(C(=O)CC(C)(C)C2)C1c1cc(C(C)CC)c2oc(=O)c(C(=O)OC)cc2c1` (racemic): the outcome in [5], in data set [6], in data set [9], in [10], in data set [11] and in data set [12] was Active. For the same compound, the outcome in data set [13], in [15] and in data set [16] was Active. In addition, the Activity in [2] is 17%; in data set [1], 43%; in data set [8], “Non-toxic”. For the same compound, the “fold change (FC)” value in data set [7], in [14], in [18], in data set [19] and in data set [20] was 1.5 throughout. Also, the concentration for a half-maximal effect (EC50) in data set [3] was determined as 1010 nM. Besides, the “Concentration for maximum mineralization” value in data set [17] worked out at 100 pM. The Concentration giving maximum ALP activity in [4] amounted to 1 pM.
Take `CCOC(=O)c1cc2cc(C3C(C(=O)OC)=C(C)NC4=C3C(=O)CCC4)cc(C(C)CC)c2oc1=O` (racemic): in data set [2], the outcome was inactive. In [1], this compound registered an Activity of 12%. The compound further had an EC50 in data set [3] of 1230 nM. For the same compound, the Concentration giving maximum ALP activity in [4] worked out at 100 pM.
Consider `CCOC(=O)c1cc2cc(C=O)cc(C(C)(C)C)c2oc1=O`, for which the outcome in data set [1] was inactive.
For the compound `CCOC(=O)C1=C(C)NC2=C(C(=O)CC(C)(C)C2)C1c1cc(C(C)CC)c2oc(=O)c(C(=O)OCC)cc2c1` (racemic), the outcome in data set [2] was inactive. Further, the Activity in data set [1] came to 3%. For the same compound, in [3], the EC50 is 1280 nM. For the same compound, the Concentration giving maximum ALP activity in data set [4] turned out to be 100 pM.
Consider `CCOC(=O)c1cc2cc(C3C(C(=O)OC)=C(C)NC4=C3C(=O)CCC4)cc(C(C)(C)C)c2oc1=O` (racemic), for which the result in data set [2] was inactive. Moreover, the Activity in data set [1] was 10%. The compound further showed an EC50 in data set [3] of 1310 nM. In addition, the Concentration giving maximum ALP activity in data set [4] is 1 pM.
On to `CCC(C)c1cc(C2C(C(=O)OC)=C(C)NC(C)=C2C(=O)OC)cc2cc(C(=O)OC)c(=O)oc12` (centres undefined), for which the outcome in [5], in data set [6], in [9], in data set [10], in data set [11] and in [12] was Active. The outcome in data set [13], in data set [15] and in data set [16] was Active. Further, the results for the Activity in [2], in [1] and in data set [8] were 12%, 30% and “Non-toxic”, respectively. Moreover, the “fold change (FC)” value in [7], in [14], in [18], in data set [19] and in data set [20] was 1.5 throughout. Further, the EC50 in data set [3] was determined as 1190 nM. In data set [17], the “Concentration for maximum mineralization” value worked out at 1 pM. Also, the Concentration giving maximum ALP activity in [4] was found to be 1 pM.
Take `COC(=O)C1=C(C)NC(C)=C(C(=O)OC)C1c1ccccc1[N+](=O)[O-]` [NIFEDIPINE]: the Activity in data set [1] was found to be 25%. The compound also came in with an EC50 in data set [3] of 1450 nM. The result in data set [10] was Active. Also, in data set [17], the “Concentration for maximum mineralization” value came to 10000 pM.
For `COC(=O)C1=C(C)NC2=C(C(=O)CCC2)C1c1cc(C(C)(C)C)c2oc(=O)c(C(=O)OC)cc2c1` (racemic), the outcome in [2] was inactive. In addition, the Activity in data set [1] is 14%. The same compound displayed an EC50 in data set [3] of 1340 nM. Besides, the Concentration giving maximum ALP activity in data set [4] is 100 pM.
The matching figures for `CCOC(=O)C1=C(C)NC2=C(C(=O)CC(C)(C)C2)C1c1cc(C(C)(C)C)c2oc(=O)c(C(=O)OCC)cc2c1` (racemic): “inactive”, 4%, 1560 nM and 10000 pM.
Taken in the same sequence, the figures for `CCOC(=O)c1cc2cc(C=O)cc(C(C)CC)c2oc1=O` (centres undefined) were “inactive”, 6%, 1490 nM and 10000 pM.
For `COC(=O)c1cc2cc(C=O)cc(C(C)(C)C)c2oc1=O`, the result in data set [1] was inactive.
As for `CCOC(=O)C1=C(C)NC2=C(C(=O)CCC2)C1c1cc(C(C)(C)C)c2oc(=O)c(C(=O)OC)cc2c1` (racemic), in data set [2], the outcome was inactive. Also, the Activity in data set [1] worked out at 4%. The same compound gave a 50% effective concentration (EC50) in [3] of 1260 nM. In addition, the Concentration giving maximum ALP activity in data set [4] stood at 1 pM.
As for `CCOC(=O)C1=C(C)NC2=C(C(=O)CCC2)C1c1cc(C(C)(C)C)c2oc(=O)c(C(=O)OCC)cc2c1` (racemic), the Activity in data set [1] came to 13%. In [3], this compound registered an EC50 of 1340 nM. Besides, the Concentration giving maximum ALP activity in [4] turned out to be 1 pM.
Take `CCOC(=O)c1cc2cc(C3C(C(=O)OC)=C(C)NC(C)=C3C(=O)OC)cc(C(C)(C)C)c2oc1=O`: the result in data set [2] was inactive. This compound showed an Activity in data set [1] of 7%. Besides, it took 1040 nM to reach a half-maximal effect in [3] (EC50). Besides, the Concentration giving maximum ALP activity in data set [4] was 1 pM.
Regarding `COC(=O)C1=C(C)NC(C)=C(C(=O)OC)C1c1cc(C(C)(C)C)c2oc(=O)c(C(=O)OC)cc2c1`, the result in [1] was inactive.
